Results taken from article PMC4785611 (British Journal of Haematology, 2016).
Entries after “also recorded” stand apart in the source; their conditions may differ.

How the values were obtained:
[1] = system: Japanese patients with relapsed and/or refractory multiple myeloma; experiment: Phase 1/2 study ONO-7057-01: adverse events; assay type: in vivo, human
Procedure, shortened: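 Safety set was all patients given ≥1 IV dose (10 min; Days 1, 2, 8, 9, 15, 16 of 28-day cycles). Pre-medication was 4 mg oral or IV dexamethasone, with hydration in Cycle 1. Cycle 1 also had prophylactic antibiotics, plus acyclovir if herpes history. Patients with Grade ≥3 or painful Grade 2 PN or prior ILD were excluded. AEs were graded by NCI-CTCAE v4.0 through Cycle 6, with later cycles included.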

[2] = system: Japanese patients with relapsed and/or refractory multiple myeloma; experiment: Phase 1 dose escalation: dose-limiting toxicity in Cycle 1; assay type: in vivo, human; details: for Dose-limiting toxicity (DLT): Cycle 1
Procedure, shortened: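 Test compound was given IV over 10 min on Days 1, 2, 8, 9, 15 and 16 of 28-day cycles. The 20/27 arm received 20 mg/m2 on Days 1–2 of Cycle 1 and 27 mg/m2 from Day 8. Three or six patients per cohort: 1/3 DLT added three patients. At 2/3 or 3/6, the prior level became the recommended dose. No G-CSF was allowed during Cycle 1 evaluation.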

[3] = system: patients with multiple myeloma; details: of 526 patients; ref Siegel et al, 2013; cited from earlier work

Compound: CC(C)C[C@H](NC(=O)[C@H](CCc1ccccc1)NC(=O)CN1CCOCC1)C(=O)N[C@@H](Cc1ccccc1)C(=O)N[C@@H](CC(C)C)C(=O)[C@@]1(C)CO1 [carfilzomib]
- Peripheral neuropathy under study treatment, preferred terminology (Grade) ([1]; Patient No. 1, 20 mg/m^2, baseline PN Grade 1, worst PN Grade before the study 3): Peripheral neuropathy (2)
- Interstitial lung disease (ILD) ([1]; Total, N = 50): No ILD was observed
- AEs leading to death ([1]; during administration period or within 30 days after final administration): No AEs led to death
- New PN in patients who had never experienced PN before enrolment ([1]; five patients without PN history): no new cases of PN occurred and did not develop PN and none
- Patients with PN at baseline in whom carfilzomib exacerbated PN ([1]; of 35 patients with PN at baseline): three
- Patients believed to have infections leading to treatment interruption (pneumonia, fever) ([1]; of the 24 patients whose treatment was interrupted): three
- Patients with treatment interrupted because of neutropenia ([1]; of the 24 patients whose treatment was interrupted, seven events): five
- Dose-limiting toxicity (DLT) ([2]; 15 mg/m^2 cohort, four patients (one not evaluable)): no DLT was observed
- Dose-limiting toxicity (DLT) ([2]; 20/27 mg/m^2 cohort, seven patients (one not evaluable)): no DLT was observed
- Maximum tolerated dose (MTD) ([2]; doses 15, 20 and 20/27 mg/m^2): did not reach the maximum tolerated dose; also recorded: did not reach the MTD
- PN Grade ≥3, patients, integrated analysis [3]: seven
